According to ChEMBL document CHEMBL2429850, “In vitro and in vivo effects of (-)-epigallocatechin 3-O-gallate on Leishmania amazonensis” (J Nat Prod, 2013):
Calls of active or inactive are those of the source. The rule behind the calls is not given here.

Assays:
[1] = Selectivity index, ratio of CC50 for Balb/c mouse peritoneal macrophages to IC50 for promastigotes of Leishmania amazonensis IFLA/BR/1967/PH-8; assay type: functional
[2] = Selectivity index, ratio of IC50 for Swiss mouse peritoneal macrophages to IC50 for intracellular amastigotes of Leishmania amazonensis MHOM/BR/75/LTB0016
Procedure, shortened: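 Ratio of the macrophage IC50 (AlamarBlue, 72 h) to the intracellular amastigote IC50 (infection index, 72 h).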

Mus musculus [3] = test: Toxicity in stationary-phase promastigotes of Leishmania amazonensis MHOM/BR/75/LTB0016 infected BALB/c mouse assessed as serum creatinine level at 30 mg/kg, po administered 5 times per week; assay type: organism-based; set-up: dose 30 mg/kg, route oral; conditions: in vivo
Procedure, shortened: (§1)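 Infected BALB/c mice (2 × 10^6 promastigotes intradermally, ear) were dosed orally at 30 mg/kg/day in PBS, once daily, five times a week, to day 52. The PBS-treated group served as control. Serum was collected at euthanasia, and ALT, AST and creatinine were measured with colorimetric kits. n = 5.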

Mus musculus [4] = test: Toxicity in stationary-phase promastigotes of Leishmania amazonensis MHOM/BR/75/LTB0016 infected BALB/c mouse assessed as serum alanine aminotransferase level at 30 mg/kg, po administered 5 times per week; assay type: organism-based; set-up: dose 30 mg/kg, route oral; conditions: in vivo; procedure, shortened: as §1
Leishmania amazonensis [5] = test: Antileishmanial activity against stationary-phase promastigotes of Leishmania amazonensis MHOM/BR/75/LTB0016 infected in BALB/c mouse assessed as reduction of lesion size at 30 mg/kg, po administered 5 times per week; assay type: functional, organism-based; set-up: dose 30 mg/kg
Procedure, shortened: (§2)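 BALB/c mice (five per group, specific pathogen-free) infected intradermally in the right ear with 2 × 106 L. amazonensis promastigotes. Compound diluted in PBS, given orally at 30 mg/kg/day once daily, five times a week, until day 52. Controls received oral sterile PBS. Meglumine antimoniate 30 mg/kg/day ip served as positive control. Lesions measured twice weekly by dial caliper. Parasite load from excised, weighed, minced ears by limiting dilution in Schneider's medium with 10% FCS; growth read after 7 days at 26 °C. n = 5 ears.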

Leishmania amazonensis [6] = test: Antileishmanial activity against intracellular amastigotes of Leishmania amazonensis MHOM/BR/75/LTB0016 infected in Swiss mouse peritoneal macrophages assessed as inhibition of infection index after 72 hrs by light microscopic analysis; assay type: functional, organism-based
Procedure, shortened: (§3)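 Peritoneal macrophages from Swiss mice (6−8 weeks), plated in RPMI at 2 × 10^6 cells/mL, infected with L. amazonensis promastigotes (MOI 3.0) for 3 h at 37 °C, 5% CO2; free parasites washed off. Infected cells incubated with compound (3, 6, and 12 μM) or PBS vehicle for 72 h. Light microscopy, ≥200 cells per coverslip in duplicate. Infection index = % infected macrophages × amastigotes/total macrophages. IC50 by logarithmic regression. Three independent experiments; pentamidine (12 μM) reference.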

Leishmania amazonensis [7] = test: Antileishmanial activity against stationary-phase promastigotes of Leishmania amazonensis MHOM/BR/75/LTB0016 infected in BALB/c mouse assessed as reduction of parasite burden at 30 mg/kg, po administered 5 times per week; assay type: functional, organism-based; set-up: dose 30 mg/kg; procedure, shortened: as §2
[8] = Cytotoxicity against Swiss mouse peritoneal macrophages after 72 hrs by Alamar blue assay; assay type: cell-based; conditions: Peritoneal macrophage cell
Procedure, shortened: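 Swiss mouse peritoneal macrophages (2 × 10^6 cells/mL) adhered 1 h at 37 °C, 5% CO2; nonadherent cells washed off. Exposed to compound (3 to 3000 μM) for 72 h, washed, then AlamarBlue (10% v/v) for 12 h at 37 °C. Absorbance read at 570 nm. IC50 by logarithmic regression. 0.1% Triton X-100 lysis as positive control; PBS vehicle control; three independent experiments.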

Mus musculus [9] = test: Toxicity in stationary-phase promastigotes of Leishmania amazonensis MHOM/BR/75/LTB0016 infected BALB/c mouse assessed as serum aspartate aminotransferase level at 30 mg/kg, po administered 5 times per week; assay type: organism-based; set-up: dose 30 mg/kg, route oral; conditions: in vivo; procedure, shortened: as §1
Leishmania amazonensis [10] = test: Antileishmanial activity against intracellular amastigotes of Leishmania amazonensis MHOM/BR/75/LTB0016 infected in Swiss mouse peritoneal macrophages assessed as growth inhibition at 12 uM after 72 hrs; assay type: functional; conditions: MHOM/BR/75/LTB0016, 72 h, read-out: GI; procedure, shortened: as §3

For `CCCCCCCCCCCCCCCCOP(=O)([O-])OCC[N+](C)(C)C` [MILTEFOSINE], the “Ratio CC50/IC50” value [1] was 28.9.

With `O=C(O[C@@H]1Cc2c(O)cc(O)cc2O[C@@H]1c1cc(O)c(O)c(O)c1)c1cc(O)c(O)c(O)c1` [EPIGALOCATECHIN GALLATE] the “Ratio IC50” value [2] was 129.4, the Activity (Mus musculus [3]) was “Non-toxic” and the Activity (Mus musculus [4]) was “Non-toxic”. For the same molecule, the Activity (Leishmania amazonensis [5]) was “Active”, the inhibition (Leishmania amazonensis [6]) was “Dose-dependent effect” and the IC50 (Leishmania amazonensis [6]; MHOM/BR/75/LTB0016, 72 h) was 1.6 µM. The Activity (Leishmania amazonensis [7]) was “Active”, the IC50 [8] was 436 µM and the Activity (Mus musculus [9]) was “Non-toxic”. It also gave an inhibition of growth at 12 µM (Leishmania amazonensis [10]) of 83.6%.
